Structures are written as SMILES.

Data set [1] has as its system Human immunodeficiency virus 1. Briefly: Antiviral activity against wild-type HIV1 3B infected in human C8166 cells assessed as protection against virus-induced cytopathogenicity after 3 days by measuring syncytia under inverted microscope. Format: functional, organism-based. To be noted: Human immunodeficiency virus 1, 3B, C8166, 72 h. The method, boiled down: (§1)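 C8166 cells at 4 × 10⁵/mL infected at M.O.I. 0.06 in the presence of serial compound concentrations, with AZT and GW678248 as drug controls. After 3 days of culture, syncytia (multinucleated giant cells) counted under an inverted microscope. EC₅₀ is the concentration blocking syncytium formation by 50%.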

Data set [2] relates to Human immunodeficiency virus 1. The data set can be described thus: Antiviral activity against HIV1 A17 expressing reverse transcriptase K103N/Y181C double mutant infected in human C8166 cells assessed as protection against virus-induced cytopathogenicity after 3 days by measuring syncytia under inverted microscope. To be noted: Human immunodeficiency virus 1, A17, C8166, 72 h. Format: functional, organism-based. An outline of the steps: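 C8166 cells (4 × 10⁵/mL) infected with HIV-1 A17 at MOI 0.06 in the presence of various compound concentrations. AZT and GW678248 served as drug controls. After 3 days of culture, syncytia (multinucleated giant cells) were scored under an inverted microscope. EC₅₀ was calculated as the concentration blocking syncytium formation by 50%.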

Data set [3] can be described thus: Cytotoxicity against human C8166 cells by MTT colorimetric assay. Format: cell-based. An outline of the steps:
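Uninfected C8166 cells exposed to compounds; viability read by MTT colorimetric assay at absorbance 570/630 nm. CC₅₀ is the concentration reducing viability by 50%.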

Data set [4] in a line: Selectivity index, ratio of CC50 for human C8166 cells to EC50 for HIV1 3B infected in human C8166 cells. Particulars: HIV-1 3B infected C8166 cells, read-out: Ratio CC50/EC50. Format: toxicity, cell-based. The method, boiled down: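 Calculated as CC₅₀ (MTT viability of uninfected C8166 cells) divided by EC₅₀ against HIV-1 IIIB (syncytium scoring in C8166 cells, M.O.I. 0.06, 3 days).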

The test system of data set [5] is Human immunodeficiency virus 2. The data set can be described thus: Antiviral activity against HIV-2 ROD infected in human C8166 cells assessed as protection against viral cytopathogenicity after 3 days by measuring syncytia under inverted microscope. Format: functional, organism-based. Particulars: Human immunodeficiency virus 2, ISOLATE ROD, C8166, 72 h. The method, boiled down:
as §1

Consider `Cc1cc(S(N)(=O)=O)ccc1NC(=O)COc1ccc2ccccc2c1C(=O)c1ccccc1`, for which the EC50 in data set [1] came out at 0.0527 µM; in data set [2], 9.6 µM. The CC50 in data set [3] turned out to be 33.8 µM. Moreover, the selectivity ratio in data set [4] turned out to be 642.
For the molecule `Cc1cccc(C(=O)c2c(OCC(=O)Nc3ccc(S(N)(=O)=O)cc3C)ccc3ccccc23)c1`, the results for the EC50 in data set [5], in data set [1] and in data set [2] were 28.3 µM, 0.0135 µM and 2.4 µM, respectively. The molecule further returned a CC50 in data set [3] of 40.4 µM. Further, in data set [4], the selectivity ratio turned out to be 2990.
The like results for `Cc1cc(S(N)(=O)=O)ccc1NC(=O)COc1ccc2ccccc2c1C(=O)c1cccc(Cl)c1` were, in that order, 34.5 µM, 0.0338 µM, 9.5 µM, 37.4 µM and 1110.
In the case of `Cc1cc(C)cc(C(=O)c2c(OCC(=O)Nc3ccc(S(N)(=O)=O)cc3C)ccc3ccccc23)c1`, the figures for the EC50 in data set [5], in data set [1] and in data set [2] were 45.4 µM, 0.0078 µM and 8.4 µM, respectively. For the same molecule, in data set [3], it took 39.1 µM to reach half-maximal cytotoxicity (CC50). The selectivity ratio in data set [4] was 5040.
In the same order, the values of `Cc1ccc(C)c(C(=O)c2c(OCC(=O)Nc3ccc(S(N)(=O)=O)cc3C)ccc3ccccc23)c1` are 30.3 µM, 0.0116 µM, 7.6 µM, 47.5 µM and 4090.
For the molecule `Cc1ccc(C(=O)c2c(OCC(=O)Nc3ccc(S(N)(=O)=O)cc3C)ccc3ccccc23)c(C)c1`, the concentration for a half-maximal effect (EC50) in data set [1] came to 0.139 µM; in data set [2], 7.9 µM. The CC50 in data set [3] came to 25.5 µM. In data set [4], the selectivity ratio came to 183.
For the molecule `Cc1ccc(C(=O)c2c(OCC(=O)Nc3ccc(S(N)(=O)=O)cc3C)ccc3ccccc23)cc1C`, the figures for the EC50 in data set [1] and in data set [2] were 0.609 µM and 12.3 µM, respectively. Moreover, the midpoint of cytotoxicity in data set [3], the CC50, lay at 33 µM. Also, in data set [4], the selectivity ratio was 54.2.
As to `Cc1cc(S(N)(=O)=O)ccc1NC(=O)COc1ccc2ccccc2c1C(=O)c1cc(Cl)cc(Br)c1`, the EC50 amounted to 0.0271 µM in data set [1] and 7.5 µM in data set [2]. In addition, half-maximal cytotoxicity in data set [3] (CC50) was put at 36.6 µM. Besides, the selectivity ratio in data set [4] is 1350.
For the molecule `Cc1cc(S(N)(=O)=O)ccc1NC(=O)COc1ccc2ccccc2c1C(=O)c1cc(Cl)cc(C#N)c1`, the EC50 in data set [5] amounted to 23.6 µM; in data set [1], 0.0048 µM; in data set [2] it was 2.1 µM. Further, the CC50 in data set [3] turned out to be 49.4 µM. The selectivity ratio in data set [4] came out at 10300.
In the same order, the values of `Cc1cc(S(N)(=O)=O)ccc1NC(=O)COc1ccc2cc(Br)ccc2c1C(=O)c1ccccc1` are 27.7 µM, 4.61 µM, 25.8 µM, 29.2 µM and 6.3.
As for `Cc1cccc(C(=O)c2c(OCC(=O)Nc3ccc(S(N)(=O)=O)cc3C)ccc3cc(Br)ccc23)c1`, the EC50 in data set [1] came out at 2.3 µM; in data set [2], 3.4 µM. In addition, the CC50 in data set [3] is 6.8 µM. Besides, the selectivity ratio in data set [4] worked out at 2.9.
The like results for `Cc1cc(S(N)(=O)=O)ccc1NC(=O)COc1ccc2cc(Br)ccc2c1C(=O)c1cccc(Cl)c1` were, in that order, 1.67 µM, 3.9 µM, 6.8 µM and 4.1.
Consider `Cc1cc(S(N)(=O)=O)ccc1NC(=O)COc1ccc2cc(Br)ccc2c1C(=O)c1cccc(F)c1`, for which the figures for the EC50 in data set [5], in data set [1] and in data set [2] were 6 µM, 9.17 µM and 9.7 µM, respectively. For the same molecule, the CC50 in data set [3] was determined as 24.5 µM. Moreover, the selectivity ratio in data set [4] came to 2.7.
In the same order, the values of `Cc1cc(C)cc(C(=O)c2c(OCC(=O)Nc3ccc(S(N)(=O)=O)cc3C)ccc3cc(Br)ccc23)c1` are 29.8 µM, 4.42 µM, 7.8 µM, 31 µM and 7.
With `Cc1ccc(C(=O)c2c(OCC(=O)Nc3ccc(S(N)(=O)=O)cc3C)ccc3cc(Br)ccc23)c(C)c1`, the EC50 in data set [1] amounted to 23.6 µM; in data set [2], 33.1 µM. In data set [3], this molecule registered a CC50 of 61.4 µM. In addition, the selectivity ratio in data set [4] turned out to be 2.6.
For `Cc1ccc(C)c(C(=O)c2c(OCC(=O)Nc3ccc(S(N)(=O)=O)cc3C)ccc3cc(Br)ccc23)c1`, the EC50 is 2.64 µM in data set [1] and 20.7 µM in data set [2]. The molecule also showed a CC50 in data set [3] of 14 µM. Besides, the selectivity ratio in data set [4] came to 5.3.
In the same order, the values of `Cc1ccc(C(=O)c2c(OCC(=O)Nc3ccc(S(N)(=O)=O)cc3C)ccc3cc(Br)ccc23)cc1C` are 31.9 µM, 28.2 µM, 85.2 µM and 2.7.
As to `Cc1cc(S(N)(=O)=O)ccc1NC(=O)COc1ccc2cc(Br)ccc2c1C(=O)c1cc(Cl)cc(Br)c1`, the values for the EC50 in data set [5], in data set [1] and in data set [2] were 11.1 µM, 7.57 µM and 10.2 µM, respectively. For the same molecule, in data set [3], the CC50 came to 28.5 µM. Moreover, in data set [4], the selectivity ratio amounted to 3.8.
Take `Cc1cccc(C(=O)c2c(OCC(=O)Nc3ccc(S(N)(=O)=O)cc3C)ccc3cc(C#N)ccc23)c1`: the EC50 came out at 0.791 µM in data set [1] and 10.4 µM in data set [2]. In data set [3], the half-maximal cytotoxic concentration (CC50) worked out at 15.2 µM. For the same molecule, in data set [4], the selectivity ratio was found to be 19.2.
In the same order, the values of `Cc1cc(S(N)(=O)=O)ccc1NC(=O)COc1ccc2cc(C#N)ccc2c1C(=O)c1cccc(Cl)c1` are 2.05 µM, 20.6 µM, above 374 µM and above 183.
The like results for `Cc1ccc(C(=O)c2c(OCC(=O)Nc3ccc(S(N)(=O)=O)cc3C)ccc3cc(C#N)ccc23)cc1C` were, in that order, 86.3 µM, 97.3 µM, above 379 µM and above 4.4.
In the same order, the values of `Cc1cc(C)cc(C(=O)c2c(OCC(=O)Nc3ccc(S(N)(=O)=O)cc3C)ccc3cc(C#N)ccc23)c1` are 1.78 µM, 16.3 µM, 128 µM and 72.
For `Cc1cc(S(N)(=O)=O)ccc1NC(=O)COc1ccc(Cl)cc1C(=O)c1cc(Cl)cc(C#N)c1`, the figures for the EC50 in data set [5] and in data set [2] were 2.1 µM and 0.0014 µM, respectively. The same molecule had a CC50 in data set [3] above 387 µM. In addition, the selectivity ratio in data set [4] is above 563000.
The like results for `Cc1cn([C@H]2C[C@H](N=[N+]=[N-])[C@@H](CO)O2)c(=O)[nH]c1=O` [ZIDOVUDINE] were, in that order, 0.039 µM, 0.023 µM, 5400 µM and 422000.
